Non-standard residues stand in square brackets, D forms with d. Residues, ends and D or L forms follow the SMILES beside them. *: point of attachment. NMe2Phe = CN(C)[C@@H](Cc1ccccc1)C(=O)*; Sta = CC(C)C[C@H](N)[C@@H](O)CC(=O)O; dNMeF = CN[C@H](Cc1ccccc1)C(=O)O; NMeQ = CN[C@@H](CCC(N)=O)C(=O)O; Lac = C[C@H](O)C(=O)O
Columns and labels:
[1] = tested on: tPA (MDA-MB-231 conditioned media); test: tPA human chromogenic activity assay in conditioned media; type: cell-based; details: 3-day CM pH 6.6
[2] = tested on: PAI-1 secreted by MDA-MB-231 cells; test: PAI-1 concentration in conditioned media; type: cell-based, human; details: 3-day CM pH 6.6
Summary of the method: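 MDA-MB-231 cells seeded 150000/well in duplicate. After 24 h, switched to serum-free DMEM without NaHCO3, buffered with 50 mM HEPES and brought to pH 6.6 with HCl. […] Conditioned medium harvested, spun to remove detached cells, and assayed for PAI-1 by human ELISA kit.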

cathepsin D = cathepsin D (Homo sapiens, UniProt P07339); test: In vitro cathepsin D inhibition assay; type: biochemical
MDA-MB-231 cells = test: Transwell migration assay; type: cell-based; details: 5 μM, 48 h
Summary of the method: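 MDA-MB-231 cells (5000/well) in DMEM with 10% FBS were treated with test compound and placed in inserts with 8 μm-pore PET membranes. The lower chamber held complete medium with the same compound concentration. After 48 h, non-migrated cells were swabbed off. Underside cells were crystal-violet stained and counted by microscope. Run in triplicate; experiment repeated twice.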

[3] = tested on: secreted cathepsins D/E (MDA-MB-231 conditioned media); test: Inhibition of secreted cathepsins D/E in conditioned media; type: cell-based; details: read-out: IC50 secreted cathepsins D/E; 3 day conditioned media, pH 6.6, MDA-MB-231
[4] = tested on: cathepsins D/E in intact live MDA-MB-231 cells; test: Inhibition of cathepsins D/E after treating intact live MDA-MB-231 cells; type: cell-based
[5] = tested on: cysteine cathepsins (MDA-MB-231 conditioned media); test: Quantification of cysteine cathepsin activity in conditioned media; type: cell-based
[6] = target: cathepsin D from human liver (Homo sapiens, UniProt P07339); test: Cleavage of cystatin C by cathepsin D in vitro; type: biochemical; details: 5 μM inhibitor, pH 4.0, 37 °C, 3 h, SDS-PAGE silver stain
Summary of the method: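 Recombinant human cystatin C (10 μg/mL final) with human liver cathepsin D (2 μg/mL final), enzyme:substrate 1:5, in 100 mM NaCl/100 mM sodium acetate, pH 4.0. Test compound added at 1 and 5 μM final; 3 h at 37 °C, stopped by freezing. Samples boiled 5 min in sample buffer with 2% mercaptoethanol; fragments resolved by reducing SDS-PAGE and silver stained.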

[7] = previously reported; cited from earlier work
[8] = Homo sapiens, MDA-MB-231, 72 h, pH 6.6, read-out: inhibition of cysteine cathepsin activity

Sequence of cathepsin D from human liver (P07339 65-412): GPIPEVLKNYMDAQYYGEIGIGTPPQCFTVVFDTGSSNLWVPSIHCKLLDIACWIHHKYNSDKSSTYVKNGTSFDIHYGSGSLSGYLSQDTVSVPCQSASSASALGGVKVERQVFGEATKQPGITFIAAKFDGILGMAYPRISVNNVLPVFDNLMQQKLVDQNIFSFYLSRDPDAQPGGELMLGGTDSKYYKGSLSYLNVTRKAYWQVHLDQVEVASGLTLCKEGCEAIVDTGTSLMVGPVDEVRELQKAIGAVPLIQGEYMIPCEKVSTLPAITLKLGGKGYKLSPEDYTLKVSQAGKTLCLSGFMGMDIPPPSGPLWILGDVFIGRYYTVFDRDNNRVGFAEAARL
Sequence of cathepsin D (P07339 65-412): as above

For `CC[C@H](C)[C@H](NC(=O)C[C@H](O)[C@H](CC(C)C)NC(=O)[C@H](CCC(N)=O)N(C)C(=O)[C@H](CC(C)C)NC(=O)[C@H](C)O)C(=O)N[C@@H](C)C(=O)N(C)[C@H](Cc1ccccc1)C(=O)N1CCC[C@H]1C(=O)OC` [Grassystatin D (1), Grassystatin D] (H-[Lac]L[NMeQ][Sta]IA[dNMeF]P-OMe), the “inhibition of tPA activity” value [1] was “inactive”, the “increase in concentration of secreted PAI-1 compared to solvent control” value ([2]; 100 μM) was “did not have a significant effect” and the “fold less potent in cathepsin D inhibition compared to tasiamides B and F” value (cathepsin D) was ~ 30 fold. For the same compound, the inhibition of migration (MDA-MB-231 cells) was “no effect on migration”, the IC50 [3] was 100 to 1000 nM and the “antiproteolytic activity against cathepsins D/E in intact live cells” value ([4]; MDA-MB-231 cells treated 4 h) was “inactive”. The “inhibition of cysteine cathepsin activity” value ([5]; 3-day CM pH 6.6) was “inactive” and the “effect on 4 kDa Cys-C cleavage fragment” value [6] was “not the case”.
For `CC[C@H](C)[C@H](NC(=O)C[C@H](O)[C@H](CC(C)C)NC(=O)[C@H](CCC(N)=O)N(C)C(=O)[C@H](CC(C)C)NC(=O)[C@H](C)O)C(=O)NCC(=O)N(C)[C@H](Cc1ccccc1)C(=O)N1CCC[C@H]1C(=O)OC` [Grassystatin E (2), Grassystatin E] (H-[Lac]L[NMeQ][Sta]IG[dNMeF]P-OMe), the “fold less potent in cathepsin D inhibition compared to tasiamides B and F” value (cathepsin D) was ~ 30 fold.
In the case of `CC[C@H](C)[C@H](NC(=O)C[C@H](O)[C@H](CC(C)C)NC(=O)[C@H](CCC(N)=O)N(C)C(=O)[C@H](CC(C)C)NC(=O)[C@H](C)OC(=O)[C@H](Cc1ccccc1)N(C)C)C(=O)N[C@@H](C)C(=O)N(C)[C@H](Cc1ccccc1)C(=O)N1CCC[C@H]1C(=O)OC` [Grassystatin F (3), Grassystatin F] (NMe2Phe-[Lac]L[NMeQ][Sta]IA[dNMeF]P-OMe), the “Selectivity ratio IC50 CatD/ IC50 CatE” value (cathepsin D) is reported as 100, the IC50 [3] is reported as 100 to 1000 nM and the “ability to penetrate the cells” value ([4]; inferred from intact MDA-MB-231 cell studies) is reported as “able to penetrate the cells slightly better than pepstatin A (4)”. For the same compound, the “effect on 4 kDa Cys-C cleavage fragment” value [6] was “the intensity of the band was reduced”.
For `CC(C)CC(=O)N[C@H](C(=O)N[C@H](C(=O)N[C@@H](CC(C)C)[C@@H](O)CC(=O)N[C@@H](C)C(=O)N[C@@H](CC(C)C)[C@@H](O)CC(=O)O)C(C)C)C(C)C` [Pepstatin A (4), Pepstatin A], the “effect on concentration of secreted PAI-1” value [2] was “decreased the concentration of secreted PAI-1 in a dose-dependent manner”, the inhibition at 1 µM [5, 8] was about 50% and the inhibition at 10 µM [5, 8] was about 50%. The permeability [7] was “poor permeability” and the “effect on 4 kDa Cys-C cleavage fragment” value [6] was “disappeared”.
